# In ChEMBL document CHEMBL4354812, “N-Benzyl/Aryl Substituted Tryptanthrin as Dual Inhibitors of Indoleamine 2,3-Dioxygenase and Tryptophan 2,3-Dioxygenase” (J Med Chem, 2019):
# Calls of active or inactive are those of the source. The rule behind the calls is not given here.
# Key:
# Mus musculus [1] = assay: In vivo blockade of kynurenine pathway in Kunming mouse implanted with mouse H22 cells assessed as decrease in kynurenine/tryptophan ratio in serum at 45 mg/kg, po qd for 2 weeks by HPLC analysis; assay type: functional, organism-based
# Method in brief: (§1)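 H22 tumor-bearing Kunming mice received oral dosing once daily in 0.5% CMC-Na for 2 weeks. Serum Trp and Kyn were measured by HPLC on a C18 column with 15 mM sodium acetate (pH 3.6) containing 4% acetonitrile, UV detection at 280 and 360 nm. Kyn/Trp ratio calculated. n = 9–10/group.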
# [2] = biological target: T1, Tryptophan 2,3-dioxygenase (Homo sapiens, UniProt P48775); assay: Binding affinity to human TDO assessed as change in spectral signal at 200 uM by CPMG NMR spectrometry analysis
# Target sequence in this assay (P48775 whole entry, looked up): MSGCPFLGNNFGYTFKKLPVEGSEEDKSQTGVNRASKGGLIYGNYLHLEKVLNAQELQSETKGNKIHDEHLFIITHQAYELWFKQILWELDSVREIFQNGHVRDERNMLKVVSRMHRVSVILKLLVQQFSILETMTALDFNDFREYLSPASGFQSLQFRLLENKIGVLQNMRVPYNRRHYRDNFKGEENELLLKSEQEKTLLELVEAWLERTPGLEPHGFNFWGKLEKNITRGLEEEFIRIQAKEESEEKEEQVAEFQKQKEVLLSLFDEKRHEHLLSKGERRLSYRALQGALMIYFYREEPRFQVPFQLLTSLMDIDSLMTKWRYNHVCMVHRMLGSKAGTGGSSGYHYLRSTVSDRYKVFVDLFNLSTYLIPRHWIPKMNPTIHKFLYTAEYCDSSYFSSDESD
# [3] = test system: Lewis lung carcinoma cell line; assay: Antitumor activity against mouse LLC cells implanted in C57BL/6 mouse assessed as tumor regression at 45 mg/kg, po qd administered for 2 weeks and measured post-treatment; assay type: functional, organism-based
# Method in brief: (§2)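 Tumor cells (LLC, or H22 ascites cells after two intraperitoneal passages in Kunming mice) injected sc into the right forelimb at 2 × 10⁶ per mouse, in female 6–8-week C57BL/6 or Kunming mice. Oral dosing once daily began at 5 mm tumor diameter and continued 2 weeks. Vehicle was 0.5% CMC-Na. Volume was read by caliper every 2 days as long × short²/2. Tumors were weighed at sacrifice. n = 9–10/group.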
# [4] = test system: Lewis lung carcinoma cell line; assay: Antitumor activity against mouse LLC cells implanted in C57BL/6 mouse assessed as reduction in tumor volume at 45 mg/kg, po qd administered for 2 weeks and measured at 2 days interval during compound dosing relative to control; assay type: functional; design: scale not given: the % may be the effect or the level left; method in brief: as §2
# Mus musculus [5] = assay: (§3) In vivo inhibition of IDO1/2/TDO in C57BL/6 mouse assessed as decrease in LPS-stimulated kynurenine pathway by measuring decrease in ratio of kynurenine to tryptophan level in serum at 60 mg/kg, ig pretreated for 24 hrs with Escherichia coli LPS followed by compound treatment measured at 24 hrs post-treatment by HPLC analysis; assay type: functional, organism-based
# Method in brief: (§4)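 C57BL/6 mice were given ip saline or E. coli LPS 5 mg/kg. 24 h later they received ig 60 mg/kg compound or 0.5% CMC-Na. Blood was taken at 1, 6, 12, 24 and 30 h after dosing. Serum Trp and Kyn were measured by HPLC and the Kyn/Trp ratio calculated. n = 3–5 mice/group.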
# [6] = test system: Lewis lung carcinoma cell line; assay: Antitumor activity against mouse LLC cells implanted in C57BL/6 mouse assessed as reduction in tumor weight at 45 mg/kg, po qd administered for 2 weeks and measured post-treatment; assay type: functional, organism-based; method in brief: as §2
# Rattus norvegicus = assay: In vivo inhibition of IDO1/2/TDO in Sprague-Dawley rat assessed as increase in tryptophan level in lung at 30 mg/kg, ig administered as single dose by LC-MS analysis; assay type: functional, organism-based
# Method in brief: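 Naive SD rats received a single ig dose of 30 mg/kg in 0.5% CMC-Na, with vehicle as control. Lungs were dissected and Trp and Kyn quantified by LC–MS, with the Kyn/Trp ratio calculated. n = 3–4 rats/group.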
# Mus musculus [7] = assay: In vivo blockade of kynurenine pathway in C57BL/6 mouse implanted with mouse LLC cells assessed as increase in tryptophan level in tumor at 45 mg/kg, po qd for 2 weeks by LC-MS analysis; assay type: functional, organism-based
# Method in brief: (§5)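 LLC tumor-bearing C57BL/6 mice received oral dosing once daily in 0.5% CMC-Na for 2 weeks. Tumors were dissected and Trp and Kyn measured by LC–MS on a C18 column with acetonitrile/0.1% formic acid gradient (5–80%), positive ion mode, m/z 205 (Trp) and 209 (Kyn), metronidazole internal standard. Kyn/Trp ratio calculated. n = 4–6/group.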
# Mus musculus [8] = assay: In vivo blockade of kynurenine pathway in C57BL/6 mouse implanted with mouse LLC cells assessed as decrease in kynurenine level in tumor at 45 mg/kg, po qd for 2 weeks by LC-MS analysis; assay type: functional, organism-based; method in brief: as §5
# [9] = biological target: T1, Tryptophan 2,3-dioxygenase; assay: Inhibition of human TDO transfected in HEK293 cells assessed as reduction in kynurenine production using L-tryptophan as substrate incubated for 12 hrs; assay type: cell-based
# Method in brief: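 U87 MG cells (hIDO2) or HEK293 cells (hTDO) were transiently transfected at 80% confluence, with empty vector as control. After 18 h, cells were seeded 2.5 × 10⁴/well in medium with 200 μM L-Trp. Compound serial dilutions were added after a further 6 h (IDO2) or 12 h (TDO). Reactions were stopped 24 h (IDO2) or 8 h (TDO) later with TCA, heated 65 °C 15 min, and Kyn read with DMAB at 492 nm. IC50 by nonlinear regression.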
# Target sequence in this assay (P48775 whole entry): as the sequence (P48775 whole entry, looked up) above
# [10] = biological target: T1, Tryptophan 2,3-dioxygenase; assay: Uncompetitive inhibition of recombinant human TDO expressed in Escherichia coli BL21 (DE3) assessed as assessed as inhibition constant using varying concentration of L-tryptophan as substrate by Dixon plot analysis
# Method in brief: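 Enzymatic assays of the kynurenine-forming reaction were run with varying L-Trp. Ki was derived by plotting [S]/V against inhibitor concentration [I], with inhibition type assigned from the graphical pattern.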
# Target sequence in this assay (P48775 whole entry): as the sequence (P48775 whole entry, looked up) above
# [11] = biological target: T1, Tryptophan 2,3-dioxygenase; assay: Binding affinity to human TDO at 200 uM by STD NMR spectrometry analysis
# Target sequence in this assay (P48775 whole entry, looked up): as above
# Mus musculus [12] = assay: as §3, with “measuring increase” for “measuring decrease”, “in serum” for “in ratio of kynurenine to”, “level” for “level in serum”; assay type: functional, organism-based; method in brief: as §4
# Mus musculus [13] = assay: In vivo blockade of kynurenine pathway in Kunming mouse implanted with mouse H22 cells assessed as increase in tryptophan level in serum at 45 mg/kg, po qd for 2 weeks by HPLC analysis; assay type: functional, organism-based; method in brief: as §1
# Mus musculus [14] = assay: as §3, with “measuring increase” for “measuring decrease”, “in serum” for “in ratio of kynurenine to”, “level” for “level in serum”, “at 12” for “at 24”; assay type: functional, organism-based; method in brief: as §4
# [15] = biological target: T2, Indoleamine 2,3-dioxygenase 2 (Homo sapiens) (UniProt Q6ZQW0); assay: Binding affinity to human IDO2 at 200 uM by STD NMR spectrometry analysis
# T2 sequence (whole entry): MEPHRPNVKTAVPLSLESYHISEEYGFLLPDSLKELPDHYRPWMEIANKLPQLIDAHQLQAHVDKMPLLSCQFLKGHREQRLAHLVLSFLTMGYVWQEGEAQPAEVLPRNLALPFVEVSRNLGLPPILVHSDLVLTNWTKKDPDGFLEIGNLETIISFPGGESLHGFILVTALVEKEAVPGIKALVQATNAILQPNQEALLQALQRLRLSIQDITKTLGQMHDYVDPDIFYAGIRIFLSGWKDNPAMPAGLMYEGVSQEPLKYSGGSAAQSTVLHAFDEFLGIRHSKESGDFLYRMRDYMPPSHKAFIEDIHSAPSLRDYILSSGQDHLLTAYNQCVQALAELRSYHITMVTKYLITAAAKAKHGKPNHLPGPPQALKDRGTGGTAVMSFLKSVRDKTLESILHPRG
# H22 = assay: Antitumor activity against mouse H22 cells implanted in Kunming mouse assessed as reduction in tumor volume at 45 mg/kg, po qd administered for 2 weeks and measured at 2 days interval during compound dosing relative to control; assay type: functional; design: scale not given: the % may be the effect or the level left; method in brief: as §2
# Mus musculus [16] = assay: In vivo blockade of kynurenine pathway in Kunming mouse implanted with mouse H22 cells assessed as decrease in kynurenine level in serum at 45 mg/kg, po qd for 2 weeks by HPLC analysis; assay type: functional, organism-based; method in brief: as §1
smiles,measurement,setting,value
CN1CCN(Cc2ccc3nc4n(c(=O)c3c2)-c2ccc(F)cc2C4=O)CC1,Activity,Mus musculus [1],Active
same,Activity,[2],Active
same,Activity,[3],inactive
same,Activity,[4],56.2%
same,inhibition,Mus musculus [5],Active
same,Activity,[6],Active
same,inhibition,Rattus norvegicus,Active
same,Activity,Mus musculus [7],inactive
same,Activity,Mus musculus [8],Active
same,IC50,[9],90 nM
same,Ki,[10],310 nM
same,Activity,[11],Active
same,inhibition,Mus musculus [12],Active
same,Activity,Mus musculus [13],Active
same,inhibition,Mus musculus [14],Active
same,Activity,[15],Active
same,Activity,H22,47.3%
same,Activity,Mus musculus [16],Active
